Two compounds from ChEMBL document CHEMBL1255395, “Laninamivir prodrug CS-8958, a long-acting neuraminidase inhibitor, shows superior anti-influenza virus activity after a single administration” (Antimicrob Agents Chemother, 2010) can be followed below.

The source made the active and inactive calls. The rule behind the calls is not given here.

The term half-life denotes how long it takes for the measured level to halve. High values mean slow decline, low ones rapid decline.

Series [1] is described as follows: Half life in human. To be noted: in vivo. The format is ADME, organism-based.
For series [2], the system named is Influenza A virus. The series is described as follows: Antimicrobial activity against Influenza A virus (A/Puerto Rico/8/34(H1N1)) infected in BALB/c mouse assessed as increase in mouse survival at 3.3 mg/kg, itn administered for 7 days before infection. Conditions: A/Puerto Rico/8/1934(H1N1). In kind it is functional, organism-based. On the set-up: dose 3.3 mg/kg.

Series [3] has as its system Influenza A virus. The series is described as follows: Antimicrobial activity against Influenza A virus (A/Puerto Rico/8/34(H1N1)) infected in BALB/c mouse assessed as increase in mouse survival at 7 mg/kg, itn administered for 7 days before infection. In kind it is functional, organism-based. Also on record: dose 7 mg/kg. Conditions: A/Puerto Rico/8/1934(H1N1).
Series [4] has as its system Influenza A virus. The series is described as follows: Antimicrobial activity against Influenza A virus (A/Puerto Rico/8/34(H1N1)) infected in BALB/c mouse assessed as increase in mouse survival at 14 mg/kg, itn administered for 7 days before infection. In kind it is functional, organism-based. Also on record: dose 14 mg/kg. Conditions: A/Puerto Rico/8/1934(H1N1).
The test system of series [5] is Influenza A virus. The series is described as follows: Antimicrobial activity against Influenza A virus (A/Puerto Rico/8/34(H1N1)) infected in BALB/c mouse assessed as increase in mouse survival at 1.6 mg/kg, itn administered for 7 days before infection. In kind it is functional, organism-based. On the set-up: dose 1.6 mg/kg. To be noted: A/Puerto Rico/8/1934(H1N1).

The subject of series [6] is Influenza A virus. The series can be described thus: Antimicrobial activity against Influenza A virus (A/Puerto Rico/8/34(H1N1)) infected in BALB/c mouse assessed as increase in mouse survival at 4.7 mg/kg, itn administered for 7 days before infection. The format is functional, organism-based. On the set-up: dose 4.7 mg/kg. Conditions: A/Puerto Rico/8/1934(H1N1).
Series [7] concerns Influenza A virus. The series is described as follows: Antimicrobial activity against Influenza A virus (A/Puerto Rico/8/34(H1N1)) infected in BALB/c mouse assessed as reduction in viral titer in lung at 14 mg/kg, itn administered for 7 days before infection. To be noted: A/Puerto Rico/8/1934(H1N1). The format is functional, organism-based. On the set-up: dose 14 mg/kg. The method, boiled down:
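Female BALB/c mice (5–6 wk) given one intranasal dose in saline (50 μl) 7 days before intranasal infection with A/PR/8/34, 500 PFU. Lungs (three mice per time point) excised on days 1, 2, 3 and 4 and homogenized in PBS-BSA/PS. Titer determined by MDCK plaque assay, read as log10 PFU/lungs, mean ± SD (n = 3). AUC expressed as percent of saline control.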

For series [8], the system named is Influenza B virus. The series can be described thus: Antimicrobial activity against Influenza B virus (B/Hong Kong/05/1972) infected in BALB/c mouse assessed as increase in mouse survival at 1.1 mg/kg, itn administered for 7 days before infection. In kind it is functional, organism-based. On the set-up: dose 1.1 mg/kg.
Series [9] concerns Influenza B virus. The series can be described thus: Antimicrobial activity against Influenza B virus (B/Hong Kong/05/1972) infected in BALB/c mouse assessed as increase in mouse survival at 3.3 mg/kg, itn administered for 7 days before infection. In kind it is functional, organism-based. On the set-up: dose 3.3 mg/kg.
Series [10] has as its system Influenza B virus. The series is described as follows: Antimicrobial activity against Influenza B virus (B/Hong Kong/05/1972) infected in BALB/c mouse assessed as increase in mouse survival at 9.6 mg/kg, itn administered for 7 days before infection. The format is functional, organism-based. On the set-up: dose 9.6 mg/kg.
For series [11], the system named is Influenza B virus. The series is described as follows: Antimicrobial activity against Influenza B virus (B/Malaysia/2506/2004) infected itn dosed Mustela putorius furo assessed as nasal viral titer treated after 4 hrs post infection measured after 1 day. In kind it is functional, organism-based. In outline: (§1)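 Ferrets (600–800 g), seronegative by hemagglutination inhibition, anaesthetized with ketamine/xylazine and infected with B/Malaysia/2506/2004, 1,000 PFU/100 μl. From 4 hpi they received either a single intranasal dose (saline, 0.05 or 0.5 μmol/kg) or 25 mg/kg oral twice daily. Nasal wash titers measured by MDCK plaque assay on days 1, 2 and 3, log10 PFU/ml (n = 5). Undetectable samples entered at the lower limit of detection.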

Series [12] deals with Influenza B virus. The series can be described thus: Antimicrobial activity against Influenza B virus (B/Malaysia/2506/2004) infected itn dosed Mustela putorius furo assessed as nasal viral titer treated after 4 hrs post infection measured after 2 days. The format is functional, organism-based. The method, boiled down:
as §1

The test system of series [13] is Influenza B virus. The series is described as follows: Antimicrobial activity against Influenza B virus (B/Malaysia/2506/2004) infected itn dosed Mustela putorius furo assessed as nasal viral titer treated after 4 hrs post infection measured after 3 days. The format is functional, organism-based. In outline:
as §1

Series [14] relates to Influenza A virus. The series can be described thus: Antimicrobial activity against Influenza A virus (A/Puerto Rico/8/34(H1N1)) infected in BALB/c mouse assessed as reduction in viral titer in lung at 0.17 mg/kg, itn administered 11 hrs post infection measured after 35 hrs post infection. In kind it is functional, organism-based. On the set-up: dose 0.17 mg/kg. To be noted: A/Puerto Rico/8/1934(H1N1). In outline:
(§2)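 BALB/c mice infected intranasally with A/PR/8/34 at 30 PFU. Intranasal dosing at 0.5 μmol/kg began at 11 hpi, either repeated twice daily or given once followed by twice-daily saline. Lungs (n = 3) were taken at 35, 59 and 83 hpi and homogenized. Titers were measured by MDCK plaque assay as log10 PFU/lungs. Two-way ANOVA and Dunnett test were applied.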

The test system of series [15] is Influenza A virus. The series is described as follows: Antimicrobial activity against Influenza A virus (A/Puerto Rico/8/34(H1N1)) infected in BALB/c mouse assessed as reduction in viral titer in lung at 0.17 mg/kg, itn administered 11 hrs post infection measured after 59 hrs post infection. The format is functional, organism-based. On the set-up: dose 0.17 mg/kg. Conditions: A/Puerto Rico/8/1934(H1N1). The method, boiled down: as §2

In series [16] the test system is Influenza A virus. The series is described as follows: Antimicrobial activity against Influenza A virus (A/Puerto Rico/8/34(H1N1)) infected in BALB/c mouse assessed as reduction in viral titer in lung at 0.17 mg/kg, itn administered 11 hrs post infection measured after 83 hrs post infection. Conditions: A/Puerto Rico/8/1934(H1N1). In kind it is functional, organism-based. Also on record: dose 0.17 mg/kg. In outline:
as §2

The test system of series [17] is Influenza B virus. The series is described as follows: Antimicrobial activity against Influenza B virus (B/Hong Kong/05/1972) infected in BALB/c mouse assessed as increase in mouse survival at 1.1 mg/kg, itn administered for 7 days before infection measured at day 20. The format is functional.
In series [18] the test system is Influenza A virus. The series is described as follows: Antimicrobial activity against Influenza A virus (A/Puerto Rico/8/34(H1N1)) infected in BALB/c mouse assessed as increase in mouse survival at 1.7 mg/kg, itn administered for 7 days before infection. In kind it is functional, organism-based. On the set-up: dose 1.7 mg/kg. To be noted: A/Puerto Rico/8/1934(H1N1). In outline:
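Single intranasal dose in saline (50 μl) given to anesthetized female BALB/c mice 7 days before intranasal infection with A/PR/8/34 at 500 PFU, n = 12. Survival was checked daily to day 20. Groups were compared with saline controls by Kaplan-Meier and log-rank test, with Bonferroni adjustment where needed.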

The compound `CC(=O)N[C@H]1[C@H]([C@H](O)[C@H](O)CO)OC(C(=O)O)=C[C@@H]1N=C(N)N` [ZANAMIVIR] showed a half-life in [1] of 2.8 h.

Take `CC(=O)N[C@H]1[C@H]([C@H](O)[C@H](O)CO)OC(C(=O)O)=C[C@@H]1NC(=N)N` [ZANAMIVIR]: the result in the series with Influenza A virus [2], in the series with Influenza A virus [3], in the series on Influenza A virus [4], in the series on Influenza A virus [5], in the series with Influenza A virus [6] and with Influenza A virus [7] was Active. In addition, the result in the series on Influenza B virus [8], with Influenza B virus [9], in the series on Influenza B virus [10], with Influenza A virus [14], in the series with Influenza A virus [15] and in the series on Influenza A virus [16] was Active. The outcome with Influenza A virus [18] was Active. For the same compound, the Activity entry is “Dose-dependent effect” in the series with Influenza B virus [11], “Dose-dependent effect” in the series on Influenza B virus [12], “Dose-dependent effect” in the series with Influenza B virus [13] and 36% in the series on Influenza B virus [17].
